Measured values from ChEMBL document CHEMBL1122835, “Synthesis and pharmacology of the potent angiotensin-converting enzyme inhibitor N-[1(S)-(ethoxycarbonyl)-3-phenylpropyl]-(S)-alanyl-(S)-pyroglutamic acid” (J Med Chem, 1985).

Key:
[1] = Half life was determined; format: ADME; settings: rat
Procedure, shortened: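 Rats anesthetized with pentobarbital/barbital received a single iv dose, 0.2 or 0.08 mg/kg. AI 0.3 μg/kg iv given at 5 min, then every 10 min for 210 min. Half-life = time for the AI pressor response to fall to 50% of its peak inhibition.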

[2] = tested on: Canis familiaris; assay: Effect on pressor response of angiotensin I in anesthetized dog, dose 0.1 mg/kg administered intravenously; format: functional, Canis lupus familiaris; settings: route intravenous
Procedure, shortened: (§1)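 Mongrel dogs, 7.3–15.5 kg, anesthetized with barbital/pentobarbital iv, tracheotomized and vagotomized, n = 4. Cumulative iv doses in saline (0.2 mL/kg) spaced 30 min apart. AI and AII 1 μg/kg iv challenges given after each dose; the second pre-dose set served as control.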

[3] = tested on: Canis familiaris; assay: Effect on pressor response of angiotensin I in anesthetized dog, dose 0.9 mg/kg administered intravenously; format: functional, Canis lupus familiaris; settings: route intravenous; procedure, shortened: as §1
[4] = tested on: Canis familiaris; assay: Effect on pressor response of angiotensin I in conscious dog at 60-65 min, dose 2 mg/kg administered orally; format: functional, Canis lupus familiaris; settings: route oral
Procedure, shortened: (§2)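 Conscious fasted mongrel dogs of both sexes, 6.8–15.3 kg, with femoral cannulas. Drug given orally in 0.25% methylcellulose with 3% glycerin (2 mL/kg), n = 4 per dose. AI 0.3, AII 0.1 and NE 1 μg/kg iv challenges. The second pre-dose set served as control; response measured at 60–65 min post-dose.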

[5] = tested on: Canis familiaris; assay: Effect on pressor response of angiotensin II in anesthetized dog, dose 0.1 mg/kg administered intravenously; format: functional, Canis lupus familiaris; settings: route intravenous; procedure, shortened: as §1
[6] = tested on: Canis familiaris; assay: Effect on pressor response of angiotensin II in anesthetized dog, dose 0.3 mg/kg administered intravenously; format: functional, Canis lupus familiaris; settings: route intravenous; procedure, shortened: as §1
[7] = tested on: Canis familiaris; assay: Effect on pressor response of angiotensin II in conscious dog at 60-65 min, dose 1 mg/kg administered orally; format: functional, Canis lupus familiaris; settings: route oral; procedure, shortened: as §2
[8] = tested on: Canis familiaris; assay: Effect on pressor response of angiotensin II in conscious dog at 60-65 min, dose 2 mg/kg administered orally; format: functional, Canis lupus familiaris; settings: route oral; procedure, shortened: as §2
[9] = tested on: Rattus norvegicus; assay: Effect on systolic blood pressure was determined in renal hypertensive rat, administered orally at a dose 100 mg/kg; format: functional, Artery; settings: route oral
Procedure, shortened: (§3)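 Renal hypertensive rats were prepared by clipping the left renal artery (0.22-mm clip) in 4-week-old male CD rats and held 6 weeks. Overnight-fasted rats were dosed orally with aqueous solution (5 mL/kg), water as control. Tail-cuff systolic pressure and heart rate measured 2 h post-dose. ANOVA with Duncan's test; ED30 by linear regression.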

[10] = tested on: Rattus norvegicus; assay: Percent change was determined in bradykinin depressor response in anesthetized normotensive rat, administered intravenously at dose 0.0033 mg/kg; format: functional; settings: route intravenous
Procedure, shortened: (§4)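 Anesthetized (pentobarbital/barbital ip) male Charles River CD rats, 380–500 g, kept at 37 °C. Femoral artery blood pressure recorded. Control depressor response to bradykinin 1 μg/kg iv, then cumulative iv drug in 0.9% saline (1 mL/kg), 0.0033–0.27 mg/kg. Bk challenge 5 min after each dose. ED50 = dose giving a 50% change from control, by linear regression; N = 8.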

[11] = tested on: Rattus norvegicus; assay: Percent change was determined in bradykinin depressor response in anesthetized normotensive rat, administered intravenously at dose 0.010 mg/kg; format: functional; settings: dose 0.01 mg/kg; route intravenous
Procedure, shortened: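 Male Charles River CD rats (380–500 g), pentobarbital Na 15 mg/kg plus barbital 220 mg/kg ip, tracheotomized, femoral artery/vein cannulated, kept at 37 °C. Control bradykinin 1 μg/kg iv depressor response, separate from angiotensin tests; drug iv in 0.9% saline (1 mL/kg, free base) 10 min later, Bk 5 min after each cumulative dose (0.0033–0.27 mg/kg). Maximum fall in arterial pressure versus control response; N = 8.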

[12] = tested on: Rattus norvegicus; assay: Percent decrease in angiotensin I pressor response was measured in rat, administered intravenously at dose 0.030 mg/kg; format: functional; settings: dose 0.03 mg/kg; route intravenous
Procedure, shortened: (§5)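 Anesthetized (pentobarbital Na 15 mg/kg + barbital 220 mg/kg ip), tracheotomized male Charles River CD rats, 380–500 g, femoral cannulas, heated board at 37 °C. Control pressor responses to angiotensin I 0.3 μg/kg then angiotensin II 0.1 μg/kg iv; drug iv in 0.9% saline (free base), AI and AII repeated at 5-min intervals, cumulative 0.01–0.81 mg/kg. Peak arterial pressure rise versus control.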

[13] = tested on: Rattus norvegicus; assay: Percent decrease in angiotensin I pressor response was measured in rat, administered intravenously at dose 0.090 mg/kg; format: functional; settings: dose 0.09 mg/kg; route intravenous; procedure, shortened: as §5
[14] = tested on: Rattus norvegicus; assay: Percent decrease in angiotensin I pressor response was measured in rat, administered intravenously at dose 0.27 mg/kg; format: functional; settings: route intravenous; procedure, shortened: as §5
[15] = tested on: Rattus norvegicus; assay: Hypotensive activity was determined in low-sodium treated rat, dose 3 mg/kg administered orally at 2 hr; format: functional; settings: route oral
Procedure, shortened: (§6)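 Male CD rats, 11 weeks old, kept on a sodium-deficient diet for 3 weeks and fasted overnight, were dosed orally with aqueous solutions (5 mL/kg), water as control. Systolic pressure measured by tail cuff at the stated post-dose time. ANOVA with Duncan's test.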

[16] = tested on: Rattus norvegicus; assay: Hypotensive activity was determined in low-sodium treated rat, dose 30 mg/kg administered orally at 5 hr; format: functional; settings: route oral; procedure, shortened: as §6
[17] = tested on: Rattus norvegicus; assay: Hypotensive activity was determined in low-sodium treated rat, dose 3 mg/kg administered orally at 5 hr; format: functional; settings: route oral; procedure, shortened: as §6
[18] = tested on: Rattus norvegicus; assay: Decrease in systolic blood pressure of Spontaneous Hypertensive Rats (SHR) pretreated with hydrochlorothiazide upon oral administration at 30 mm/kg; format: functional, Artery
Procedure, shortened: (§7)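 Male SHR, 13 weeks old, given HCTZ 25 mg/kg po in 0.25% methylcellulose daily for 3 days. Drug given orally in water (5 mL/kg) 1 h after the third dose. Tail-cuff systolic pressure and pulse-count heart rate taken 1.5 h later after 20 min warming at 38 °C. ANOVA with Duncan's test; ED30 by linear regression.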

[19] = tested on: Rattus norvegicus; assay: Change in heart rate was determined at a dose 30 mg/kg; format: functional; procedure, shortened: as §7
[20] = tested on: Rattus norvegicus; assay: Change in heart rate was determined at a dose 3 mg/kg; format: functional; procedure, shortened: as §7
[21] = tested on: Rattus norvegicus; assay: Change in heart rate was determined in renal hypertensive rat, administered orally at a dose 100 mg/kg; format: functional; settings: route oral; procedure, shortened: as §3
[22] = tested on: Rattus norvegicus; assay: Effect on vasopressor response caused by angiotensin I (AI) in anesthetized normotensive rat, administered intravenously at dose 0.010 mg/kg; format: functional; settings: dose 0.01 mg/kg; route intravenous
Procedure, shortened: (§8)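 Male Charles River CD rats, 380–500 g, anesthetized with pentobarbital Na 15 mg/kg plus barbital 220 mg/kg ip, held at 37 °C. Femoral artery pressure recorded. AI 0.3 μg/kg and AII 0.1 μg/kg given iv as challenges. Cumulative iv drug in saline, 0.01–0.81 mg/kg, each dose followed by AI/AII challenges at 5-min intervals. ED50 = 50% change from control response, by linear regression.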

[23] = tested on: Rattus norvegicus; assay: Effect on vasopressor response caused by angiotensin I (AI) in anesthetized normotensive rat, administered intravenously at dose 0.030 mg/kg; format: functional; settings: dose 0.03 mg/kg; route intravenous; procedure, shortened: as §8
[24] = tested on: Rattus norvegicus; assay: Effect on vasopressor response caused by angiotensin I (AI) in anesthetized normotensive rat, administered intravenously at dose 0.090 mg/kg; format: functional; settings: dose 0.09 mg/kg; route intravenous; procedure, shortened: as §8
[25] = tested on: Rattus norvegicus; assay: Effect on vasopressor response caused by angiotensin I (AI) in anesthetized normotensive rat, administered intravenously at dose 0.81 mg/kg; format: functional; settings: route intravenous; procedure, shortened: as §8
[26] = tested on: Rattus norvegicus; assay: Activity against the bradykinin Response in anesthetized normotensive rat, administered intravenously at dose 0.090 mg/kg; format: functional; settings: dose 0.09 mg/kg; route intravenous; procedure, shortened: as §4
[27] = tested on: Canis familiaris; assay: Effect on pressor response of angiotensin I in conscious dog at 60-65 min, dose 1 mg/kg administered orally; format: functional, Canis lupus familiaris; settings: route oral; procedure, shortened: as §2

Question: For `CCOC(=O)[C@H](CCc1ccccc1)N[C@@H](C)C(=O)N1C(=O)CC[C@H]1C(=O)O`, which half-life [1] is on record?
Answer: 2 h

Question: What about the Blood pressure [2] of the same molecule?
Answer: 60 mmHg

Question: What about the Blood pressure [3] of the same molecule?
Answer: 28 mmHg

Question: And the Blood pressure [4]?
Answer: 8 mmHg

Question: What about the Blood pressure [5] of the same molecule?
Answer: 64 mmHg

Question: And the Blood pressure [6]?
Answer: 68 mmHg

Question: What about the Blood pressure [7] of the same molecule?
Answer: 48 mmHg

Question: And the Blood pressure [8]?
Answer: 40 mmHg

Question: What about the Activity [9] of the same molecule?
Answer: 186 mmHg

Question: What about the Change [10] of the same molecule?
Answer: 22%

Question: And the Change [11]?
Answer: 61%

Question: And the Decrease [12]?
Answer: 19%

Question: What about the Decrease [13] of the same molecule?
Answer: 31%

Question: What about the Decrease [14] of the same molecule?
Answer: 63%

Question: And the Activity [15]?
Answer: 154 mmHg

Question: What about the Activity [16] of the same molecule?
Answer: 132 mmHg

Question: And the Activity [17]?
Answer: 153 mmHg

Question: And the Blood pressure [18]?
Answer: 190 mmHg

Question: What about the Heart rate [19] of the same molecule?
Answer: 381 beats min-1

Question: What about the Heart rate [20] of the same molecule?
Answer: 374 beats min-1

Question: What about the Heart rate [21] of the same molecule?
Answer: 454 beats min-1

Question: And the Response [22]?
Answer: 45 mmHg

Question: What about the Response [23] of the same molecule?
Answer: 39 mmHg

Question: What about the Response [24] of the same molecule?
Answer: 33 mmHg

Question: What about the Response [25] of the same molecule?
Answer: 4 mmHg

Question: And the Response [26]?
Answer: -61 mmHg

Question: What about the Blood pressure [27] of the same molecule?
Answer: 23 mmHg
